Measured values as given in ChEMBL document CHEMBL1154044, “5-Nitro-2-furyl derivative actives against Trypanosoma cruzi: preliminary in vivo studies” (Eur J Med Chem, 2009).
Active and inactive are the calls of the source. No cut-off for these calls is given here.

Legend:
Mus musculus [1] = test: Toxicity in CD1 mouse lung at 300 mg/kg, ip after 3 days by histological study; type: organism-based; parameters: dose 300 mg/kg, route intraperitoneal; conditions: in vivo, 72 h
How it was run: (§1)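 Healthy female CD1 mice (20–22 g), 5–7 per group, given a single oral (intragastric) or i.p. dose in saline:Tween 80 (4:1) vehicle. Sacrificed on day 3 after ether anaesthesia. Organs fixed in 10% aqueous formalin for histology. Scored against untreated animals from no change to +++ (many changes).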

Mus musculus [2] = test: Toxicity in CD1 mouse brain at 300 mg/kg, ip after 3 days by histological study; type: organism-based; parameters: dose 300 mg/kg, route intraperitoneal; conditions: in vivo, 72 h; how it was run: as §1
Mus musculus [3] = test: Toxicity in CD1 mouse intestine at 450 mg/kg, po after 3 days by histological study; type: organism-based; parameters: dose 450 mg/kg, route oral; conditions: in vivo, 72 h; how it was run: as §1
Trypanosoma cruzi [4] = test: Growth inhibition of Trypanosoma cruzi Tulahuen 2 epimastigote at 5 uM after 5 days; type: functional; conditions: Trypanosoma cruzi, Tulahuen 2, 120 h; read-out: GI
Mus musculus [5] = test: Toxicity in CD1 mouse liver at 450 mg/kg, po after 3 days by histological study; type: organism-based; parameters: dose 450 mg/kg, route oral; conditions: in vivo, 72 h; how it was run: as §1
Mus musculus [6] = test: Toxicity in CD1 mouse lung at 450 mg/kg, po after 3 days by histological study; type: organism-based; parameters: dose 450 mg/kg, route oral; conditions: in vivo, 72 h; how it was run: as §1
Trypanosoma cruzi [7] = test: Antitrypanosomal activity against Trypanosoma cruzi infected in po dosed CD1 mouse assessed as prevention of amastigote nest in heart administered daily for 14 days measured on day 45; type: functional, organism-based
How it was run: (§2)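 T. cruzi, a Uruguayan patient isolate, was inoculated intradermally into 2-month-old female CD1 mice (20–22 g). Dosing began on day 15 after parasitaemia was observed. Drugs were suspended in saline:Tween 80 (4:1) and given by intragastric syringe once daily for 14 days, with untreated controls. On day 45 after treatment start, heart and muscle sections were scored by two independent observers for amastigotes and inflammatory infiltrates. Groups had 5–7 mice.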

Trypanosoma cruzi [8] = test: Antitrypanosomal activity against Trypanosoma cruzi infected in po dosed CD1 mouse assessed as prevention of inflammatory infiltrates in heart administered daily for 14 days measured on day 45; type: functional, organism-based; how it was run: as §2
Mus musculus [9] = test: Toxicity in CD1 mouse liver at 300 mg/kg, ip after 3 days by histological study; type: organism-based; parameters: dose 300 mg/kg, route intraperitoneal; conditions: in vivo, 72 h; how it was run: as §1
Mus musculus [10] = test: Toxicity in CD1 mouse heart at 450 mg/kg, po after 3 days by histological study; type: organism-based; parameters: dose 450 mg/kg, route oral; conditions: in vivo, 72 h; how it was run: as §1
Mus musculus [11] = test: Toxicity in CD1 mouse assessed as survival at 150 mg/kg, ip after 3 days; type: organism-based; parameters: dose 150 mg/kg, route intraperitoneal; conditions: in vivo, 72 h
How it was run: (§3)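 Healthy 2-month-old female CD1 mice (20–22 g), groups of 5–7, given one oral dose by intragastric syringe or one i.p. injection. Compound suspended in saline:Tween 80 (4:1) with sonication just before dosing; vehicle-treated controls included. Weighed and observed daily over 3 days for skin, physical aspect, activity and faeces; survival recorded at day 3.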

Mus musculus [12] = test: Toxicity in CD1 mouse intestine at 300 mg/kg, ip after 3 days by histological study; type: organism-based; parameters: dose 300 mg/kg, route intraperitoneal; conditions: in vivo, 72 h; how it was run: as §1
Mus musculus [13] = test: Toxicity in CD1 mouse assessed as survival at 450 mg/kg, po after 3 days; type: organism-based; parameters: dose 450 mg/kg, route oral; conditions: in vivo, 72 h; how it was run: as §3
Mus musculus [14] = test: Toxicity in CD1 mouse assessed as survival at 300 mg/kg, ip after 3 days; type: organism-based; parameters: dose 300 mg/kg, route intraperitoneal; conditions: in vivo, 72 h; how it was run: as §3
Mus musculus [15] = test: Toxicity in CD1 mouse kidney at 450 mg/kg, po after 3 days by histological study; type: organism-based; parameters: dose 450 mg/kg, route oral; conditions: in vivo, 72 h; how it was run: as §1
Mus musculus [16] = test: Toxicity in CD1 mouse assessed as survival at 300 mg/kg, po after 3 days; type: organism-based; parameters: dose 300 mg/kg, route oral; conditions: in vivo, 72 h; how it was run: as §3
Mus musculus [17] = test: Toxicity in CD1 mouse brain at 450 mg/kg, po after 3 days by histological study; type: organism-based; parameters: dose 450 mg/kg, route oral; conditions: in vivo, 72 h; how it was run: as §1
Mus musculus [18] = test: Toxicity in CD1 mouse assessed as decrease in weight respect to day zero at 300 mg/kg, po after 3 days; type: organism-based; parameters: dose 300 mg/kg, route oral; scale not given: the % may be the effect or the level left; conditions: in vivo, 72 h
How it was run: (§4)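 Healthy 2-month-old female CD1 mice (20–22 g, 5–7 per group) received one dose. Oral doses of 450 or 300 mg/kg were given by intragastric syringe; i.p. doses of 300 or 150 mg/kg by injection. Drugs were suspended in saline:Tween 80 (4:1), and a vehicle-only control was included. Mice were weighed and observed daily for 3 days. Weight change is expressed as percent relative to day zero.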

Mus musculus [19] = test: Toxicity in CD1 mouse assessed as decrease in weight respect to day zero at 450 mg/kg, po after 3 days; type: organism-based; parameters: dose 450 mg/kg, route oral; scale not given: the % may be the effect or the level left; conditions: in vivo, 72 h; how it was run: as §4
Mus musculus [20] = test: Toxicity in CD1 mouse assessed as decrease in weight respect to day zero at 150 mg/kg, ip after 3 days; type: organism-based; parameters: dose 150 mg/kg, route intraperitoneal; scale not given: the % may be the effect or the level left; conditions: in vivo, 72 h; how it was run: as §4
Mus musculus [21] = test: Toxicity in CD1 mouse kidney at 300 mg/kg, ip after 3 days by histological study; type: organism-based; parameters: dose 300 mg/kg, route intraperitoneal; conditions: in vivo, 72 h; how it was run: as §1
Mus musculus [22] = test: Toxicity in CD1 mouse heart at 300 mg/kg, ip after 3 days by histological study; type: organism-based; parameters: dose 300 mg/kg, route intraperitoneal; conditions: in vivo, 72 h; how it was run: as §1
Mus musculus [23] = test: Toxicity in CD1 mouse assessed as glutamic-oxalacetate transaminase level at 300 mg/kg, ip after 3 days; type: organism-based; parameters: dose 300 mg/kg, route intraperitoneal; conditions: in vivo, 72 h
How it was run: (§5)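 Healthy female CD1 mice (5–7 per group) received a single oral dose of 450 mg/kg or an i.p. dose of 300 mg/kg, with vehicle controls. On day 3 they were sacrificed under ether anaesthesia. Blood was drawn from the subclavian artery and kept at 0 °C in EDTA or heparin. Leukocytes, haemoglobin, haematocrit, GPT and GOT were measured within 24 h and compared with normal ranges.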

Mus musculus [24] = test: Toxicity in CD1 mouse assessed as leukocyte level at 300 mg/kg, ip after 3 days; type: organism-based; parameters: dose 300 mg/kg, route intraperitoneal; conditions: in vivo, 72 h; how it was run: as §5
Mus musculus [25] = test: Toxicity in CD1 mouse assessed as hematocrite level at 450 mg/kg, po after 3 days; type: organism-based; parameters: dose 450 mg/kg, route oral; conditions: in vivo, 72 h; how it was run: as §5
Mus musculus [26] = test: Toxicity in CD1 mouse assessed as haemoglobin level at 450 mg/kg, po after 3 days; type: organism-based; parameters: dose 450 mg/kg, route oral; conditions: in vivo, 72 h; how it was run: as §5
Mus musculus [27] = test: Toxicity in CD1 mouse assessed as glutamic-pyruvate transaminase level at 450 mg/kg, po after 3 days; type: organism-based; parameters: dose 450 mg/kg, route oral; conditions: in vivo, 72 h; how it was run: as §5
Mus musculus [28] = test: Toxicity in CD1 mouse assessed as haemoglobin level at 300 mg/kg, ip after 3 days; type: organism-based; parameters: dose 300 mg/kg, route intraperitoneal; conditions: in vivo, 72 h; how it was run: as §5
Mus musculus [29] = test: Toxicity in CD1 mouse assessed as glutamic-pyruvate transaminase level at 300 mg/kg, ip after 3 days; type: organism-based; parameters: dose 300 mg/kg, route intraperitoneal; conditions: in vivo, 72 h; how it was run: as §5
Mus musculus [30] = test: Toxicity in CD1 mouse assessed as hematocrite level at 300 mg/kg, ip after 3 days; type: organism-based; parameters: dose 300 mg/kg, route intraperitoneal; conditions: in vivo, 72 h; how it was run: as §5
Mus musculus [31] = test: Toxicity in CD1 mouse assessed as decrease in weight respect to day zero at 300 mg/kg, ip after 3 days; type: organism-based; parameters: dose 300 mg/kg, route intraperitoneal; scale not given: the % may be the effect or the level left; conditions: in vivo, 72 h; how it was run: as §4
Mus musculus [32] = test: Toxicity in CD1 mouse assessed as leukocyte level at 450 mg/kg, po after 3 days; type: organism-based; parameters: dose 450 mg/kg, route oral; conditions: in vivo, 72 h; how it was run: as §5
Mus musculus [33] = test: Toxicity in CD1 mouse assessed as increase in weight respect to day zero at 450 mg/kg, po after 3 days; conditions: in vivo, 72 h
Mus musculus [34] = test: Toxicity in CD1 mouse assessed as glutamic-oxalacetate transaminase level at 450 mg/kg, po after 3 days; type: organism-based; parameters: dose 450 mg/kg, route oral; conditions: in vivo, 72 h; how it was run: as §5
Mus musculus [35] = test: Toxicity in CD1 mouse assessed as increase in weight respect to day zero at 300 mg/kg, ip after 3 days; type: organism-based; parameters: dose 300 mg/kg, route intraperitoneal; conditions: in vivo, 72 h; how it was run: as §4
Trypanosoma cruzi [36] = test: Antitrypanosomal activity against Trypanosoma cruzi infected in po dosed CD1 mouse assessed as prevention of amastigote nest in smooth muscle administered daily for 14 days measured on day 45; type: functional, organism-based; conditions: Muscle tissue; how it was run: as §2
Trypanosoma cruzi [37] = test: Antitrypanosomal activity against Trypanosoma cruzi infected in po dosed CD1 mouse assessed as prevention of inflammatory infiltrates in smooth muscle administered daily for 14 days measured on day 45; type: functional, organism-based; conditions: Muscle tissue; how it was run: as §2

Compound	Activity (Mus musculus [1])	Activity (Mus musculus [2])	Activity (Mus musculus [3])	inhibition of growth at 5 µM (Trypanosoma cruzi [4])	Activity (Mus musculus [5])	Activity (Mus musculus [6])	Activity (Mus musculus [9])	Activity (Mus musculus [10])	Activity (Mus musculus [12])	Activity (Mus musculus [13])	Activity (Mus musculus [14])	Activity (Mus musculus [15])	Activity (Mus musculus [17])	Activity (Mus musculus [21])	Activity (Mus musculus [22])	Activity (Mus musculus [23])	Activity (Mus musculus [24])	Activity (Mus musculus [26])	Activity (Mus musculus [27])	Activity (Mus musculus [28])	other results
COCCNC(=O)N/N=C/c1ccc([N+](=O)[O-])o1	Non-toxic	Non-toxic	Non-toxic	20%	Toxic	Non-toxic	Toxic	Non-toxic	Non-toxic	Non-toxic	Toxic	Toxic	Non-toxic	Non-toxic	Non-toxic	–	–	–	–	–	Activity (Trypanosoma cruzi [7]): Active; Activity (Trypanosoma cruzi [8]): Active; Activity (Mus musculus [11]): Non-toxic; Activity (Mus musculus [16]): Non-toxic; Activity (Mus musculus [18]): 0%; Activity (Mus musculus [19]): 0%; Activity (Mus musculus [20]): 1%
CCCCCCOC(=O)N/N=C/c1ccc([N+](=O)[O-])o1	Non-toxic	Non-toxic	Non-toxic	93%	Toxic	Non-toxic	Toxic	Non-toxic	Non-toxic	Non-toxic	–	Non-toxic	Non-toxic	Non-toxic	Non-toxic	140 IU/L	4900 µL⁻¹	10.6 g/dL	34 IU/L	12.3 g/dL	Activity (Mus musculus [25]): 34.4%; Activity (Mus musculus [29]): 32 IU/L; Activity (Mus musculus [30]): 38.7%; Activity (Mus musculus [31]): 0%; Activity (Mus musculus [32]): 2700 µL⁻¹; Activity (Mus musculus [33]): 3%; Activity (Mus musculus [34]): 192 IU/L
CCCCCCNC(=O)N/N=C/C=C/c1ccc([N+](=O)[O-])o1	Non-toxic	Non-toxic	Non-toxic	82%	Toxic	Non-toxic	Toxic	Non-toxic	Non-toxic	Non-toxic	Non-toxic	Non-toxic	Non-toxic	Toxic	Non-toxic	109 IU/L	31700 µL⁻¹	16.3 g/dL	29.4 IU/L	12.8 g/dL	Activity (Mus musculus [35]): 8%; Activity (Trypanosoma cruzi [7]): Active; Activity (Trypanosoma cruzi [8]): Active; Activity (Trypanosoma cruzi [36]): Active; Activity (Mus musculus [29]): 76.2 IU/L; Activity (Mus musculus [32]): 32400 µL⁻¹; Activity (Mus musculus [33]): 21%; Activity (Trypanosoma cruzi [37]): Active; Activity (Mus musculus [34]): 94.1 IU/L
CC1CS(=O)(=O)CCN1/N=C/c1ccc([N+](=O)[O-])o1 (stereo unspecified) [NIFURTIMOX]	Non-toxic	Non-toxic	Non-toxic	46%	Toxic	Non-toxic	Toxic	Non-toxic	Non-toxic	Non-toxic	Non-toxic	Toxic	Non-toxic	Non-toxic	Non-toxic	177 IU/L	5100 µL⁻¹	13.5 g/dL	49 IU/L	13.2 g/dL	Activity (Mus musculus [25]): 42.4%; Activity (Mus musculus [29]): 32.5 IU/L; Activity (Mus musculus [30]): 39.3%; Activity (Mus musculus [31]): 3%; Activity (Mus musculus [32]): 6700 µL⁻¹; Activity (Mus musculus [16]): Non-toxic; Activity (Mus musculus [18]): 0%; Activity (Mus musculus [34]): 162 IU/L; Activity (Mus musculus [19]): 6%
